ROMK primary: human ROMK K+ channel modulation, primary screen; P48048; hit rate 2% among 130,000; Tet-inducible ROMK, thallium flux fluorescence; actives lie on both sides; B-score at 10 µM;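 active = signal ratio slope over the read window, or its plate-corrected B-score, at least 3 SD from the plate mean, either direction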;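 note: B-score of the F/F0 ratio slope over 7 to 12 s after thallium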
Target sequence (P48048 whole entry, looked up): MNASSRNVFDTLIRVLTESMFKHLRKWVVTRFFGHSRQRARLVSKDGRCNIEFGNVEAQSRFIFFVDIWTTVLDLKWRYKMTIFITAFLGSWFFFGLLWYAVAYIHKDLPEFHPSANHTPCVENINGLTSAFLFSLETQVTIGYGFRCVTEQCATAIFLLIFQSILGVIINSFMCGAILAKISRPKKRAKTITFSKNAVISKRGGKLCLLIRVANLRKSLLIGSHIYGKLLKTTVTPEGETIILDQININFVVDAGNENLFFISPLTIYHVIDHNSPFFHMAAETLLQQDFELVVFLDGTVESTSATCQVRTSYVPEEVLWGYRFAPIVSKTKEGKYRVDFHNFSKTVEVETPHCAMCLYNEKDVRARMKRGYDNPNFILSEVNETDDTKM
Arbovirus anti: blocks arbovirus infection. inhibition, % at 10 µM. hit rate 0.37% among 200,000. arbovirus infection cell-based antiviral screen. AID 1251; in the data active = inhibition above about 30%
m-calpain inh: inhibitors of pig calpain II. purified calpain II, fluorogenic peptide substrate, 30 min. inhibition, % at 16 µM. hit rate 0.37% among 220,000. AID 1236;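 active = inhibition above about 50%, limit read from the data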
Mdm2 ligase inh: Mdm2 E3 ligase (human) inhibition. Q00987. cell-based MDM2 ubiquitination luciferase reporter, 2 h; 0 = plate control, 100 = twice control, blank-subtracted. signal enhancement, % at 5 µM. hit rate 0.11% among 210,000;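 active = signal enhancement of 30% or more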;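 note: luminescence tracks abundance of the self-degrading MDM2-luciferase fusion protein; higher signal means inhibition of MDM2 E3 ligase activity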
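Material: Stable MDM2–luciferase fusion reporter cells | Amount: 2000 cells seeded into each well | Dosing: One concentration, 5 µM, with 0.2% DMSO | Incubation: 4 h cell settling then 2 h compound exposure, 37 °C | Measured by: Luciferase luminescence | Read-out basis: % enhancement relative to plate controls after blank subtraction | Benchmarks: Control and blank well means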
KCC2 mod: modulates chloride dependent transport by human KCC2; Q9H2X9; KCC2 cells, thallium flux FluoZin-2 fluorescence; B-score of Tl+ flux slope (higher = more flux/activation; lower = inhibition) at 10 µM; hit rate 2.2% among 190,000;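 active = thallium flux slope and its plate-corrected score both differing from the plate sample mean at a set confidence after two filtering rounds, in either direction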;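 note: slope of fluorescence scaled to starting intensity during 10 to 20 s after thallium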
PKD1 kinase inh: inhibitors of human PKD1 kinase; Q15139; PKD1 kinase fluorescence polarization assay; inhibition, % (no concentration beside the values); hit rate 0.056% among 200,000; AID 797; in the data active = inhibition above about 50%
KCC2 sec1: confirmation of human KCC2 transport modulators; HEK293-KCC2, thallium flux, FluoZin2 fluorescence; hits give high values; shares compounds with KCC2 mod; hit rate 15% among 3,700; normalised thallium flux (F/F0 slope) at 10 µM;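 active = thallium flux slope above the same plate's solvent-only control mean plus 3 SD; inconclusive = the two replicate wells disagree; inactive = no significant difference from solvent-only control wells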
KCC2 bumet counter: thallium flux persisting under bumetanide in KCC2 cells, counter-screen secondary assay. normalized thallium flux at 10 µM. HEK293-KCC2 + bumetanide/ouabain, thallium flux FluoZin2; hits give high values. shares compounds with KCC2 mod. hit rate 49% among 3,700;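 active = thallium entry rate above the same plate's blocked-transporter control wells by more than 3 SD; inconclusive = the two repeat wells disagree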;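 note: raw slope of fluorescence over initial fluorescence between 10 and 20 s after thallium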
KCC2 secondary2: KCC2 (human) modulation, second secondary assay | HEK293-KCC2, thallium flux FluoZin2 fluorescence; actives lie on both sides; F/F0 rise rate, 10–20 s post-thallium | shares compounds with KCC2 mod | normalized thallium flux at 10 µM | hit rate 23% among 3,700 | AID 1715;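 active = thallium flux slope more than 3 SD above or below the plate's solvent-only control mean, mostly below; inconclusive = the two repeat wells disagreed; inactive = no significant shift from solvent-only controls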
HEK counter1: counter-screen for KCC2 modulators: effect in parental HEK293 cells. shares compounds with KCC2 mod. thallium flux FluoZin2, ouabain; baseline-ratio fluorescence slope, 10–20 s after thallium. thallium flux rate (normalised fluorescence) at 10 µM. hit rate 46% among 3,700. AID 1716;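 active = thallium flux rate significantly above the same plate's solvent-only control wells, beyond their mean plus 3 SD; inconclusive = the two replicate wells gave conflicting results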
KCC2 retest ouab: KCC2 (human) modulation, ouabain retest; HEK293-KCC2, thallium flux FluoZin2 fluorescence; bidirectional: low = inhibitor, high = activator; AID 1717; raw Tl+ flux slope (below DMSO = inhibition, above = activation) at 10 µM; shares compounds with KCC2 mod; hit rate 48% among 3,700;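 active = thallium flux slope beyond 3 SD from same-plate DMSO control mean in most replicates, usually higher, sometimes lower; inconclusive = repeat tests gave conflicting results; inactive = no significant difference from controls in most replicates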;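 note: slope of initial-normalized fluorescence between seconds 10 and 20 after thallium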
HEK counter2: parental HEK flux effect, counter-screen 2. AID 1718. shares compounds with KCC2 mod. HEK293 parental, thallium flux FluoZin-2 fluorescence slope. thallium flux slope at 10 µM. hit rate 33% among 3,700;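 active = thallium flux slope above the same plate's solvent-control mean plus 3 SD in both duplicate wells; inconclusive = duplicate wells that disagreed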;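 note: run without ouabain in cells lacking the KCC2 cotransporter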
Each line names hits and unclear results; the compound was inactive in the other large screens (follow-up assays come after a bar, where shown). In the library only some 3.7% were active in any assay of this set; here they are far more common.

C/C(N)=C(/C#N)C(=O)CSc1nnc(C)n1-c1ccccc1	none
CCn1c(SCC(=O)Nc2ccc(Cl)cc2)nc2nc3c(cc2c1=O)CCCC3	KCC2 mod 4.81 (no result: ROMK primary) | KCC2 sec1 inconclusive | KCC2 bumet counter 0.0154 | KCC2 secondary2 inactive | HEK counter1 0.0126 | KCC2 retest ouab inconclusive | HEK counter2 0.0135
Cc1cc(C)nc(N2CCC(C(=O)Nc3ccc4c(c3)CCC4)CC2)n1	none (no result: ROMK primary)
COc1ccc(S(=O)(=O)NCCOc2ccccc2)cc1-n1cnnn1	KCC2 mod -3.8 | KCC2 sec1 inactive | KCC2 bumet counter inconclusive | KCC2 secondary2 0.0249 | HEK counter1 inactive | KCC2 retest ouab 0.0169 | HEK counter2 inactive
CC(=O)c1cccc(N(C(=O)Cn2nnc3ccccc32)C(C(=O)NC2CCCCC2)c2cn(C)nc2C)c1 (stereo unspecified)	none (no result: KCC2 mod) | KCC2 sec1 inactive | KCC2 bumet counter inconclusive | KCC2 secondary2 inactive | HEK counter1 inactive | KCC2 retest ouab inactive | HEK counter2 inconclusive
CCn1c(N2CCC(Cc3ccccc3)CC2)nc2c1c(=O)[nH]c(=O)n2C	KCC2 mod -3.1 (no result: ROMK primary) | KCC2 sec1 inactive | KCC2 bumet counter inactive | KCC2 secondary2 inactive | HEK counter1 0.0061 | KCC2 retest ouab 0.016 | HEK counter2 inactive
C/C(N)=C(/C#N)C(=O)CSc1nc2ccccc2c(=O)n1Cc1ccc(C)cc1	KCC2 mod 21.7 | KCC2 sec1 inactive | KCC2 bumet counter 0.0213 | KCC2 secondary2 inactive | HEK counter1 0.025 | KCC2 retest ouab 0.0289 | HEK counter2 0.0156
Cc1ccccc1OCCN1C(=O)c2ccccc2C1=O	none (no result: ROMK primary)
O=C(COC(=O)C(O)C(O)C(=O)OCC(=O)c1ccc(C(F)(F)F)cc1)c1ccc(C(F)(F)F)cc1 (stereo unspecified)	none (no result: Arbovirus anti, PKD1 kinase inh)
O=C1C2CCCCC2C(=O)N1c1ccc(NC2CCN(Cc3ccccc3)CC2)c([N+](=O)[O-])c1 (stereo unspecified)	m-calpain inh 84, KCC2 mod -8.5 | KCC2 sec1 inactive | KCC2 bumet counter 0.0077 | KCC2 secondary2 0.026 | HEK counter1 inactive | KCC2 retest ouab 0.014 | HEK counter2 inactive
CC(=O)N1CC=C2C(C#N)=C(N)C(C#N)(C#N)C(C)C2C1 (stereo unspecified)	none
O=C(NC(=S)NCc1ccc2c(c1)OCO2)c1ccccc1	KCC2 mod 12 | KCC2 sec1 inactive | KCC2 bumet counter 0.019 | KCC2 secondary2 inactive | HEK counter1 0.009 | KCC2 retest ouab inconclusive | HEK counter2 inconclusive
COc1cc(NC(=O)c2ccc(COc3ccccc3Br)o2)cc(OC)c1OC	none (no result: KCC2 mod) | KCC2 sec1 inactive | KCC2 bumet counter inactive | KCC2 secondary2 0.025 | HEK counter1 0.0061 | KCC2 retest ouab 0.015 | HEK counter2 inactive
CCN1CCN(C(=S)NCCc2ccccc2)CC1	none (no result: ROMK primary)
CC(C)(C)c1ccc(C(=O)OC/C(O)=C(\C#N)c2nc3ccccc3s2)cc1	none (no result: ROMK primary)
Cc1ccc2cc(C#N)c(NCc3ccco3)nc2c1	none

Compound activity from PubChem.
